Bioassay records: PubChem, The Scripps Research Institute Molecular Screening Center
Most compounds without a hit are left out; they make up all but 1.9% or so of the library.
M4 antag: human M4 muscarinic receptor antagonists, primary screen, CHO cells, Fluo-8 calcium fluorescence. Muscarinic acetylcholine receptor M4 (Homo sapiens), P08173. 360,000 compounds, 0.73% hits. CHO-hM4 cells, ACh EC80. inhibition, % at 3 µM;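 active = inhibition above its plate's cutoff, the mean inhibition of sample wells plus 3 SD, cut at about 27% in these data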;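 also: 0% = acetylcholine EC80 with DMSO and 100% = DMSO without agonist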
M4 PAM: human M4 muscarinic receptor positive allosteric modulators, primary screen, CHO-K1 cells, Fluo-8 calcium fluorescence; Muscarinic acetylcholine receptor M4 (Homo sapiens), P08173; CHO-K1 hM4/Gqi5, ACh EC20; 0% = ACh EC20, 100% = maximal ACh; activation, % at 3 µM; 360,000 compounds, 0.4% hits; AID 624126, 2012;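 active = activation above its plate's cutoff, the mean activation of sample wells plus 3 SD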
M4 ag: human M4 muscarinic receptor agonists, primary screen, CHO-K1 cells, Fluo-8 calcium fluorescence. Muscarinic acetylcholine receptor M4 (Homo sapiens), P08173. AID 624127, 2012. activation, % at 3 µM. CHO-K1 hM4/Gqi5; vehicle 0%, full acetylcholine response 100%. 360,000 compounds, 0.14% hits;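 active = activation above the run mean over all test wells plus 3 SD, cut at about 32% in these data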;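 also: peak over basal fluorescence ratio per well then scaled between controls; 0% = DMSO wells and 100% = acetylcholine at EC100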
M5 antag: human M5 muscarinic receptor antagonists, primary screen, CHO cells, Fluo-8 calcium fluorescence | Muscarinic acetylcholine receptor M5 (Homo sapiens), P08912 | CHO-hM5 cells, ACh EC80 | inhibition, % at 3 µM | 360,000 compounds, 0.59% hits;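 active = inhibition above a per-plate cutoff, the mean of that plate's test compounds plus 3 SD, cut at about 27% in these data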;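 also: 0% = acetylcholine EC80 with DMSO and 100% = DMSO without agonist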
Target sequence (P08912 whole entry, looked up): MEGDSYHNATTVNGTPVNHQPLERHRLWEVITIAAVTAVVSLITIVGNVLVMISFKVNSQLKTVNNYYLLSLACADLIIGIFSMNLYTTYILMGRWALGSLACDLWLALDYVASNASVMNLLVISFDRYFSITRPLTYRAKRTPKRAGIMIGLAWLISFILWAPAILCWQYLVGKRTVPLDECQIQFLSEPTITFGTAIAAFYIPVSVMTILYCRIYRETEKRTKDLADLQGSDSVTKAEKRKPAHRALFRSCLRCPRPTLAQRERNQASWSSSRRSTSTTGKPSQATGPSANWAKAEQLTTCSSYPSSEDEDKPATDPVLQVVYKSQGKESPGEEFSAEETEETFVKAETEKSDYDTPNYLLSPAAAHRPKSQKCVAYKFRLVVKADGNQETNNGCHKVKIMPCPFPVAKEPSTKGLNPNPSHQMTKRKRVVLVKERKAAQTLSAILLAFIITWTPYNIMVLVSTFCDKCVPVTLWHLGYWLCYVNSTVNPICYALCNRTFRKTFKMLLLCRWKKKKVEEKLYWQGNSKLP
M5 PAM: human M5 muscarinic receptor positive allosteric modulators, primary screen, CHO-K1 cells, Fluo-8 calcium fluorescence | Muscarinic acetylcholine receptor M5 (Homo sapiens), P08912 | CHO-K1 hM5, ACh EC20 PAM; 0% = ACh EC20, 100% = ACh EC100 | activation, % at 3 µM | 360,000 compounds, 0.3% hits | AID 624038, 2012;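 active = activation above the run cutoff, the mean activation of all test compounds plus 3 SD, cut at about 18% in these data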
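system = human M5 receptor in CHO-K1 cells | compound = one concentration, 3 µM final (nominal) | schedule = Post-acetylcholine fluorescence recording 140 s | signal = Fluo-8 calcium dye fluorescence, kinetic read | benchmarks = low control EC20 acetylcholine (0%), high control EC100 acetylcholine (100%) | repeats = singlicate, one well per test compound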
CHRM5 agonist: human M5 muscarinic receptor agonists, primary screen, CHO-K1 cells, Fluo-8 calcium fluorescence; Muscarinic acetylcholine receptor M5 (Homo sapiens), P08912; CHO-K1 hM5 cells; 0% DMSO wells, 100% maximal acetylcholine response; activation, % at 3 µM; 360,000 compounds, 0.19% hits; AID 624037, 2012;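 active = activation above the run's mean over test compounds plus 3 SD, cut at about 23% in these data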;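 also: signal is peak over basal fluorescence ratio across the kinetic read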
Starred values were filed as active, the others as inactive; . = no result shown.

SMILES	M4 antag	M4 PAM	M4 ag	M5 antag	M5 PAM	CHRM5 agonist
Fc1ccccc1CNCCc1ccc2c(c1)OCO2	-2	-2	0	10	-4	-12
Cc1ccc(-c2cc(-c3ccc(C)cc3)[n+](-c3ccccc3)c(-c3ccc(C)cc3)c2)cc1	65*	-21	30	31*	-43	-3
CCc1ccc(N2C(=O)NC(=O)/C(=C\c3cc(C)n(-c4cc(C(=O)O)cc(C(=O)O)c4)c3C)C2=O)cc1	-14	18*	2	-3	6	-1
COc1ccc(OC(=O)N(C)C[C@H]2OCc3cnnn3CCCC(=O)N([C@@H](C)CO)C[C@H]2C)cc1	-21	12	1	-1	-2	0
CCCNC(=O)N1[C@H]2CC[C@@H]1C(C(=O)OC)=C(c1ccc(S(C)(=O)=O)cc1)C2	-1	6	1	3	3	4
Cc1ccc(C(C)C)c(OCC#CCN2CCCC2)c1	32*	-26	0	44*	-32	-15
C[N+](C)(C)CC#CCOC(=O)Nc1cccc(Cl)c1	6	-20	44*	78*	-20	89*
Cc1cc(OCC(=O)N2CCC(C(=O)O)(c3ccccc3)CC2)c2c(C)c(C)c(=O)oc2c1	76*	-16	0	2	-2	2
CN1OC[C@@H]2CN[C@H](c3ccccc3Br)C[C@@H]21	-2	1	0	2	-4	1
C[N+]1(C)CCC(OC(=O)C(c2ccccc2)c2ccccc2)CC1	98*	-16	0	99*	-19	-2
Cc1nn(Cc2ccc(Cl)cc2Cl)c(Cl)c1C(=O)O	-12	21*	2	-14	11	4
Cc1cc(-c2ccccc2)cc(-c2ccccc2)[n+]1CCc1ccccc1	38*	-7	2	18	-28	-9
C=CCn1c(O)c(C(C)=Nc2ccc(NC(C)=O)cc2)c(=O)[nH]c1=O	-6	21*	0	-5	4	-1
CCCCn1c(=O)c(C(=O)Nc2ncccc2C)c(O)c2ccccc21	5	-6	33*	4	-2	9
COc1c(C)cc(C(=O)C2CCCN(Cc3ccccn3)C2)cc1C (stereo not given)	-1	-6	1	1	4	-9
CN(C)c1ccc(/C=C2\C(=O)NC(=O)N(Cc3ccc(F)cc3)C2=O)cc1	5	0	2	8	-3	2
C#CCOC(=O)C1=CCCN(C)C1	74*	-19	70*	97*	-16	97*
O=C(c1cccnc1)N1Cc2ccccc2-n2nncc2C1	-23	6	1	4	0	-1
O=C(COc1ccc(Cl)cc1)NC1CN2CCC1CC2 (stereo not given)	12	-7	1	38*	-23	-9
O=c1[nH]c2ccccc2n1C1CCN(C(c2nnnn2Cc2ccccc2)C2CC2)CC1 (stereo not given)	29*	-13	24	24	-18	14
Brc1ccc2c(c1)C(OC1CN3CCC1CC3)c1ccccc1CS2 (stereo not given)	100*	-41	10	100*	-19	-1
O=[N+]([O-])c1cc([As](=O)(O)O)ccc1O	-18	6	0	-2	-13	36*
COC(=O)C1=C(c2ccc(OCc3ccccc3)cc2)C[C@@H]2CC[C@H]1N2C(=O)NCc1ccc2c(c1)OCO2	-4	-6	7	4	-4	1
CCOC(=O)c1ccccc1C(=O)OCC	-2	-2	0	-10	3	0
CCOC(=O)[C@]12Cc3ccc(C)cc3[C@H]1N(C1CCCCC1)C(=O)c1ccccc12	6	2	-3	6	13	11
SMILES	M4 antag	M4 PAM	M4 ag	M5 antag	M5 PAM	CHRM5 agonist
CCN1CCN(CC(c2ccccc2)c2ccccc2)CC1	21	-11	2	36*	-34	-20
CC(Cc1ccccc1Sc1ccc(O)cc1)N(C)C (stereo not given)	42*	-20	4	91*	-21	-5
C[C@]12CCC3C(CC[C@H]4C[C@@H](O)CC[C@]34C)C1C[C@H](Br)[C@@H]2O (stereo not given in full)	-4	-1	10	4	-5	2
O=S(=O)(c1ccccc1)N1Cc2ccccc2-n2nncc2C1	-12	2	3	-10	-2	1
C[N+]1(C)C2CC(OC(=O)C(CO)c3ccccc3)CC1C1OC12 (stereo not given)	.	.	.	99*	-18	-1
C=CCn1c(O)c(C(C)=Nc2cc(OC)ccc2OC)c(=O)[nH]c1=O	6	11	2	-3	3	1
CP(=O)(Nc1ccccc1)C(Cl)(Cl)Cl (stereo not given)	12	-5	0	8	1	4
CCOC(=O)c1cccc(-[n+]2c(-c3ccccc3)cc(-c3ccccc3)cc2-c2ccccc2)c1	27*	-11	3	24	-33	-12
CN1CCN(c2ccc(C(N)=O)cc2N)CC1	8	5	0	-1	11	-4
NNC(=O)c1ccc(Cl)cc1	12	-14	0	-4	-5	-1
O=C1NCN(c2ccccc2)C12CCN(C(c1ccnc3ccccc13)c1nnnn1-c1ccc3c(c1)OCCO3)CC2 (stereo not given)	12	-12	18	11	-14	2
CN1CCC(OC(=O)Cc2ccccc2)CC1	8	-14	0	20	-19	-10
COP(=O)(OC)C(Nc1ccccc1)c1ccccc1 (stereo not given)	13	-11	0	13	-8	-11
COc1cc(OC)c([C@H]2C=C(C)[C@H]3C[C@@H]2C3(C)C)c(OC)c1	4	-2	1	7	2	-1
